Data set [1] deals with T1, P2Y purinoceptor 1 (Homo sapiens, UniProt P47900). As to the kind of experiment: Agonist activity at G-protein coupled P2Y1 receptor expressed in human 1321N1 cells assessed as increase in calcium by Fura2 assay. It is filed as functional, cell-based. In outline: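 Cell suspensions loaded with fura-2; [Ca2+]i read by dual-excitation spectrofluorometry at 37 °C in 10 mM HEPES-buffered saline pH 7.4 with 1 mM CaCl2 and 1 mM MgCl2. EC50 from maximal [Ca2+]i rise across concentrations; three experiments on separate days.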

Data set [2] in a line: Stability after 3 hrs in presence of alkaline phosphatase. It is filed as ADME. Conditions: isolated protein; call rule not given here. The procedure, abridged: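 4 mM nucleotide with calf intestine alkaline phosphatase (12.5 units) in 0.1 M Tris-HCl, 0.1 M MgCl2, final pH 9.8, at 37 °C for 3 h. Stopped at 80 °C for 15 min, then weak anion-exchange cleanup and freeze-drying. Residual analogue quantified by change in reverse-phase HPLC peak integration over time.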

The subject of data set [3] is Rattus norvegicus. As to the kind of experiment: Antihyperglycemic activity against Han Wistar rat assessed as blood glucose level at […], iv after 150 mins by OGTT. It is filed as functional.
Data set [4] in a line: Stability in human whole blood assessed as half life. It is filed as ADME, tissue-based.
Data set [5] concerns Rattus norvegicus. As to the kind of experiment: Antihyperglycemic activity against Han Wistar rat assessed as blood glucose level at […], iv after 45 mins by OGTT. It is filed as functional.
Data set [6] concerns Rattus norvegicus. As to the kind of experiment: Antihyperglycemic activity against Han Wistar rat assessed as increase in insulin level at […], iv after 5 mins relative to basal level. It is filed as functional.
Data set [7] deals with T1, P2Y purinoceptor 1. Briefly: Agonist activity at P2Y1 receptor expressed in human HEK293 cells. It is filed as functional, cell-based.
Data set [8] relates to Pancreas. As to the kind of experiment: Induction of insulin secretion in isolated rat pancreas. It is filed as functional, tissue-based.
Data set [9] deals with Pancreas. As to the kind of experiment: Induction of insulin secretion in isolated rat pancreas relative to basal level. It is filed as functional.
The subject of data set [10] is Rattus norvegicus. As to the kind of experiment: Antihyperglycemic activity against Han Wistar rat assessed as blood glucose level at 1 mg/kg, po after 45 mins by OGTT. It is filed as functional. The procedure, abridged:
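Overnight-fasted male Wistar Han rats, 10-11 weeks old, jugular-cannulated, 5 per group. Glibenclamide 1 mg/kg given orally at t = -30 min, then oral glucose 2 g/kg (3 mL/kg) at t = 0. Tail vein blood glucose read by glucometer over time, compared with saline-treated controls.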

Data set [11] is described as follows: Stability in human blood assessed as half life. It is filed as ADME, tissue-based.
In data set [12] the test system is Pancreas. As to the kind of experiment: Increase in insulin secretion in isolated rat pancreas relative to ATP. It is filed as functional.
The nature of data set [13]: Stability in human serum assessed as half life of hydrolysis. It is filed as ADME, cell-free.

This note sets out measurements from ChEMBL document CHEMBL1157627, “A novel insulin secretagogue based on a dinucleoside polyphosphate scaffold” (J Med Chem, 2010).

T1 sequence (P47900 whole entry): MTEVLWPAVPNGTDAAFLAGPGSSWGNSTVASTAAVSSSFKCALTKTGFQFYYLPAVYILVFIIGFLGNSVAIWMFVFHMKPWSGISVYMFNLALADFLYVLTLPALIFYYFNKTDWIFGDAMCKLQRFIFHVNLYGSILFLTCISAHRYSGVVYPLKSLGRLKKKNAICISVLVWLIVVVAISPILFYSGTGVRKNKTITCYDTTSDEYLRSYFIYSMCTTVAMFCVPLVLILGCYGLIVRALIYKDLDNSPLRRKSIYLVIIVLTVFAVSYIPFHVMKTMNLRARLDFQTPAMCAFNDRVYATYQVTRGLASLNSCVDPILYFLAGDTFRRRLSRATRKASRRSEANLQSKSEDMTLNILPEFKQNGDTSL

For the molecule `CSc1nc(N)c2ncn([C@@H]3O[C@H](COP(=O)([O-])CP(=O)([O-])OP(=O)([O-])OC[C@H]4O[C@@H](n5cnc6c(N)nc(SC)nc65)[C@H](O)[C@@H]4O)[C@@H](O)[C@H]3O)c2n1.[Na+].[Na+].[Na+]`, the EC50 result on P2Y purinoceptor 1 [1] (1321-n1) is reported as “Not Active”. Moreover, the Stability entry in data set [2] is “Stable”. On to `Nc1ncnc2c1ncn2[C@H]1O[C@@H](COP(=O)(O)OP(=O)(O)OP(=O)(O)OC[C@@H]2O[C@H](n3cnc4c(N)ncnc43)[C@@H](O)[C@H]2O)[C@H](O)[C@@H]1O`, for which the EC50 on P2Y purinoceptor 1 [1] (read-out: EC50) was found to be 11 nM.

For the molecule `CSc1nc(N)c2ncn([C@@H]3O[C@H](COP(=O)(O)OP(=O)(O)CP(=O)(O)O)[C@@H](O)[C@H]3O)c2n1` (single isomer, unassigned), the EC50 at P2Y purinoceptor 1 [1] (read-out: EC50) worked out at 80 nM. The Activity in the data set on Rattus norvegicus [3] amounted to 85 mg/dL.

For the molecule `Nc1ncnc2c1ncn2[C@@H]1O[C@H](COP(=O)(O)OP(=O)(O)OP(=O)(O)OP(=O)(O)OC[C@H]2O[C@@H](n3cnc4c(N)ncnc43)[C@H](O)[C@@H]2O)[C@@H](O)[C@H]1O` [DIADENOSINE TETRAPHOSPHATE], the half-life in [4] stood at 2 min. Turning to `CSc1nc(N)c2ncn([C@@H]3O[C@H](COP(=O)([O-])OP(=O)([O-])CP(=O)([O-])OP(=O)([O-])OC[C@H]4O[C@@H](n5cnc6c(N)nc(SC)nc65)[C@H](O)[C@@H]4O)[C@@H](O)[C@H]3O)c2n1.[Na+].[Na+].[Na+].[Na+]`, at P2Y purinoceptor 1 [1] (read-out: EC50), the EC50 was found to be 460 nM. Also, the Stability result in data set [2] is recorded as “Stable”.

As for `CSc1nc(N)c2ncn([C@@H]3O[C@H](COP(=O)([O-])CP(=O)([O-])OP(=O)([O-])OP(=O)([O-])OC[C@H]4O[C@@H](n5cnc6c(N)nc(SC)nc65)[C@H](O)[C@@H]4O)[C@@H](O)[C@H]3O)c2n1.[Na+].[Na+].[Na+].[Na+]`, the EC50 on P2Y purinoceptor 1 [1] (read-out: EC50) was 420 nM. The Activity with Rattus norvegicus [5] was found to be 100 mg/dL. Also, the FC in the data set on Rattus norvegicus [6] is on record as 4. Moreover, the Stability result in data set [2] is “Stable”.

With `[BH3-]P(=O)(OC[C@H]1O[C@@H](n2cnc3c(N)nc(SC)nc32)[C@H](O)[C@H]1O)OP(=O)([O-])OP(=O)([O-])[O-].[Na+].[Na+].[Na+].[Na+]` (stereo not given in full), the EC50 on P2Y purinoceptor 1 [7] was 2.6 nM; with Pancreas [8], 28 nM. The “fold change (FC)” value with Pancreas [9] came to 9. Take `COc1ccc(Cl)cc1C(=O)NCCc1ccc(S(=O)(=O)NC(=O)NC2CCCCC2)cc1` [GLYBURIDE]: the Activity with Rattus norvegicus [10] was found to be 63 mg/dL. `Nc1nc2c(ncn2[C@@H]2O[C@H](COP(=O)(O)OP(=O)(O)OP(=O)(O)OP(=O)(O)OC[C@H]3O[C@@H](n4cnc5c(=O)[nH]c(N)nc54)[C@H](O)[C@@H]3O)[C@@H](O)[C@H]2O)c(=O)[nH]1`: in [11], the half-life stood at 5 min. In the case of `CCCCCCSc1nc(N)c2ncn([C@H]3O[C@@H](COP(O)(=S)OP(=O)(O)OP(=O)(O)O)[C@H](O)[C@@H]3O)c2n1` (stereo not given in full), the “fold change (FC)” value in the data set on Pancreas [12] was found to be 100. Take `Nc1ncnc2c1ncn2[C@@H]1O[C@H](COP(=O)(O)OP(=O)(O)O)[C@@H](O)[C@H]1O` [ADENOSINE DIPHOSPHATE]: the EC50 at P2Y purinoceptor 1 [1] (read-out: EC50) was determined as 14 nM. Take `CSc1nc(N)c2ncn([C@@H]3O[C@H](COP(=O)(O)OP(=O)(O)O)[C@@H](O)[C@H]3O)c2n1` (single isomer, unassigned): in data set [13], the half-life was 726 min.
